According to ChEMBL document CHEMBL4513216, “Probing the Open Global Health Chemical Diversity Library for Multistage-Active Starting Points for Next-Generation Antimalarials” (ACS Infect Dis, 2020):

Experiment: Toxicity liver stage against HepG2, at 10uM
Format: cell-based
Parameters: test concentration 10 uM, cell line HepG2-A16-CD81EGFP
Settings: human, HepG2-A16-CD81EGFP cells; read-out: INHIBITION
Method in brief: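 Uninfected HepG2-A16-CD81EGFP cells, 3 × 10^3 per well, 1536-well, plated on prespotted compound at 10 μM final, parasite-free screening media added to match infected plates; puromycin 10 μM positive, DMSO 0.5% negative; run in parallel with 48 h PbLuc assay at 37 °C, 5% CO2; viability by CellTiter-Glo luminescence, normalized to controls.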

Row | Structure (SMILES) | cytotoxicity at 10 µM [%]
1 | Cc1cc(C)c2c(OCC(=O)NCC(O)C(F)(F)F)nn(C)c2n1 (configuration not stated) | 1.3
2 | COc1ccccc1C1(CNc2cn[nH]c(=O)c2Cl)CCOCC1 | 0.152
3 | CCOc1cccc(NC(=O)c2cscn2)n1 | -3.59
4 | Cc1nn(C)cc1Cn1c(=O)ccc2ccccc21 | -12.5
5 | CC1CN(C)c2ccccc2CN1C(=O)c1ccncc1 (configuration not stated) | -23.4
6 | COCCN1C[C@@H]2CC[C@H]1CN(C(=O)CCc1n[nH]c(C)c1C)C2 | -8.92
7 | CN1CCN(Cc2cccc(NCc3ncc[nH]3)c2)CC1 | -6.44
8 | COc1cccc(-c2nc(CNC(C)Cn3cccn3)cs2)c1 (configuration not stated) | -6.31
9 | O=c1[nH]nc(CNc2cncc(Br)c2)[nH]1 | -1.23
10 | Cc1ccccc1CN1CCCC1c1cncc(Nc2nncs2)n1 (configuration not stated) | 1.66
11 | Cc1ccc(C(=O)N2CCc3c(CNc4ncccn4)cncc3C2)o1 | 9.21
12 | CC(C)c1cc(NC(CCO)c2ccccc2)n2nccc2n1 (configuration not stated) | -45.4
13 | CCN1CCO[C@@H]2CN(C(=O)NCc3ccccc3)CC[C@@H]2C1 | -117
14 | CS(=O)(=O)N1CCC2(CCN(Cc3nccs3)CC2)CC1 | 8.28
15 | CC(=O)Nc1ccsc1C(=O)N1CC[C@H]2CC[C@@H](C1)N2C | -1.47
16 | CCN1CCN(c2ccc(CNC(=O)c3sccc3C)cn2)CC1 | -17.8
17 | c1csc(CN2CCC3(CCCN3CC3CC3)CC2)n1 | 8.22
18 | N#Cc1ccc(CN(CC(N)=O)C2CCCC2)cc1 | 38
19 | Cc1noc([C@]23COC[C@H]2CN(C(C)C)C3)n1 | 1.44
20 | CNC(=O)CS(=O)(=O)C1CCN(S(=O)(=O)c2cccc(C(C)=O)c2)CC1 | 5.85
21 | O=C(C1CCCO1)N1CCc2ncnc(NC3CCC3)c2CC1 (configuration not stated) | -5.16
22 | Cc1nc(S(=O)(=O)NCCC(=O)NCc2ccsc2)cn1C | 3.68
23 | O=S(=O)(CCN1CCOC(Cn2cccn2)C1)c1ccccc1 (configuration not stated) | -0.165

Row | Structure (SMILES) | cytotoxicity at 10 µM [%]
24 | COc1ccccc1CN1CCCC(Cc2nccnc2N)C1 (configuration not stated) | -3.81
25 | Cc1nnsc1C(=O)NCCn1ccc(-c2ccncc2)n1 | 1.92
26 | CN(CCc1cccs1)C1CCCN(Cc2noc(C3CC3)n2)C1 (configuration not stated) | -12.5
27 | CCn1nc(C)c2nc(C)nc(NCCCn3cccn3)c21 | 2.38
28 | CN(CC1CCN(CCO)CC1)CC(O)c1ccc(F)c(F)c1 (configuration not stated) | -51.5
29 | COC(=O)CN(CC1CCOC1)C1CC1 (configuration not stated) | -24.3
30 | Cc1nc2n(n1)CC(NCc1nnc(C(C)(C)C)o1)CC2 (configuration not stated) | -5.23
31 | Cc1ccc(C(=O)NCCNCC2CNc3ccnn3C2)cc1F (configuration not stated) | -1.62
32 | CC(C)NC(=O)N(C)C1CCN(c2ccccc2Cl)C1=O (configuration not stated) | -4.56
33 | NC(=O)C1CCN(S(=O)(=O)c2cnn(-c3ccccc3)c2)CC1 | 8.51
34 | Cc1nnn2c1COCC(CNC(=O)c1ccc3[nH]ccc3c1)C2 (configuration not stated) | -10.7
35 | COc1ccccc1OCCCN1CCNC1=O | 1.5
36 | O=C(N1CCCC1)N1CCC2(CC1)COCCN(Cc1cccnc1)C2 | -77.3
37 | CC(C)N1CC(C(=O)NCc2cccnc2-n2cccn2)CC1=O (configuration not stated) | -10.8
38 | O=C(O)c1cc(S(=O)(=O)Nc2cccc(F)c2F)cc2c1OCCO2 | -3.65
39 | Cc1c(NC(=O)CN(C)S(C)(=O)=O)cccc1OC1CCCC1 | -0.302
40 | CCNc1cc2c(nn1)CCN(C(=O)c1cc3cccc(C)c3o1)C2 | -8.06
41 | CC(=O)N1CCC(c2nc3ccc(-c4cccc(F)c4)cn3n2)CC1 | 12.4
42 | Cc1nn(-c2ccccc2)c(C)c1-c1ccnc(N2CCCOCC2)n1 | -11.3
43 | Cc1ccsc1CN(CCN(C)C)C(=O)c1ccc(C#N)nc1 | -120
44 | NC(=O)CN(Cc1ncc(-c2ccc(Cl)cc2)o1)C1CCCC1 | -1.99
45 | CCOC(=O)N1CCC(OC)c2ccccc2N(CC(=O)NC)C(=O)C1 (configuration not stated) | 9.12
46 | Cc1nn(C)cc1C(=O)N1CCCn2nc(CN3CC[C@H](F)C3)cc2C1 | -7.88

Row | Structure (SMILES) | cytotoxicity at 10 µM [%]
47 | CN(C)c1ccc(C(=O)N2CCCC2c2ccc(Cl)cc2)nn1 (configuration not stated) | -10.7
48 | CSCC(=O)N1CCCC(c2cc(C)[nH]n2)C1 (configuration not stated) | -11.3
49 | NC(=O)N1CC[C@H](O)[C@@H]1Cc1cccnc1 | 1.72
50 | Cc1noc(C)c1CCC(=O)N1CCCN(Cc2cccs2)CC1 | -3.39
51 | CCS(=O)(=O)N1CCOC2(COCCN(c3nccs3)C2)C1 (configuration not stated) | 7.4
52 | Cc1ccc(OCC(=O)NCC(F)(F)F)nc1 | 0.84
53 | CN(C(=O)c1ccncc1)c1nnc(C2CCOC2)s1 (configuration not stated) | 3.57
54 | COc1ccccc1CN1CC[C@]2(C[C@@H](OC)CO2)C1 | -5.35
55 | Cc1nc(C)n(CC2CCCN2CC(=O)Nc2cc(C(C)C)no2)n1 (configuration not stated) | -0.292
56 | Cc1cc2c(=O)n(CC(=O)N3CCn4cccc4C3C(C)C)cnc2s1 (configuration not stated) | 3.77
57 | CCCN1CCCN(S(=O)(=O)c2cnc3onc(C)c3c2)CC1 | 1.71
58 | CCOCc1cnc2n1CCN(C(=O)c1cn(C)c3ccccc13)C2C (configuration not stated) | -108
59 | Cc1c(C(=O)N2CCSCC2)sc2nc(C(F)(F)F)ccc12 | -8.58
60 | CN(C)c1cccc(C(=O)Nc2cn(C)c(=O)n(C)c2=O)c1 | 3.34
61 | Fc1ccc(CN2CCC3(CCN(Cc4nccs4)CC3)C2)cc1 | 5.04
62 | Cc1nnc(CN2CCCC2c2cccc(Br)c2)o1 (configuration not stated) | -3.51
63 | O=c1cc(CN2CCCC(CCc3c(F)cccc3F)C2)[nH]c(=O)[nH]1 (configuration not stated) | -3.88
64 | O=S(=O)(NCCn1ccc(-c2ccncc2)n1)C1CC1 | 0.794
65 | Cc1ccc2oc(CN3CCn4nc(CCC(=O)O)cc4C3)c(C)c2c1 | -5.56
66 | COC(=O)NCCCn1ccnc1-c1ccccc1 | -2.27
67 | CCC(C)C(=O)NCCc1nc(C(F)(F)F)cs1 (configuration not stated) | 2.08
68 | COc1ccc(F)c(-c2cc(O)nc(N)n2)c1 | 2.05
69 | Cc1ccc(C(=O)NS(=O)(=O)c2ccc3c(c2)OCCCO3)o1 | 2.91

Row | Structure (SMILES) | cytotoxicity at 10 µM [%]
70 | COC(=O)CCCC(=O)N(C)CC1Cc2ccccc2CN1C (configuration not stated) | -12.4
71 | CCOC(=O)CNC(=O)N1CCc2onc(-c3ccc(Cl)cc3)c2C1 | -43.4
72 | Cc1[nH]ncc1C(=O)N1CCCN(Cc2nccn2C(C)C)CC1 | -6.33
73 | CCN1CC(C(=O)NCc2ccnc(-n3ccnc3C)c2)CC1=O (configuration not stated) | -25.5
74 | O=C(c1ccco1)N1C[C@H]2CN(Cc3cccc(F)c3)C(=O)[C@H]2C1 | -78.2
75 | CCC1c2ccc(C)n2CCN1C(=O)Cn1cnc2sc(C)cc2c1=O (configuration not stated) | 6.09
76 | NC(=O)c1cc(C2CC2)nc2ccc(F)cc12 | 3.87
77 | Cc1cc(C)n(CNc2nonc2C(N)=O)n1 | -13
78 | c1ccc([C@@H]2CN(Cc3ccncc3)C[C@H]2c2cc[nH]n2)cc1 | -0.189
79 | CC(C)CN1CCC2(CCN(Cc3ccoc3)CC2)C1=O | 7.85
80 | O=C(CSC(F)(F)F)N1CCC2(CCCN(C3CCOCC3)C2=O)C1 (configuration not stated) | -128
81 | CCSCCOC(=O)CCCc1ccc2c(c1)CC(=O)N2 | 6.34
82 | CC(=O)N1CC[C@H]2CC(=O)N(Cc3ccc4c(c3)OCO4)CC[C@H]2C1 | -3.91
83 | CCN(Cc1cccc(Cl)c1)Cc1ncc(C(C)(C)C)o1 | 11.2
84 | CCCc1cc(C(=O)N2CCCC2c2cccnc2)[nH]n1 (configuration not stated) | -9.81
85 | COc1ccc2c(c1)nc1n2[C@@H](CNCc2cnn(C)c2)COC1 | -6.8
86 | CCCn1ncc(C(=O)N2CCN([C@H]3CCCC[C@@H]3O)CC2)c1C | -137
87 | Cc1cccc2c(CCNS(=O)(=O)C3CCOC3)c[nH]c12 (configuration not stated) | 12.7
88 | O=C(c1cnc(Nc2ccccc2)nc1)N1CCC(O)(CO)CC1 | -0.756
89 | CCCS(=O)(=O)CC(=O)N1CCCC1c1noc(C2CC2)n1 (configuration not stated) | 3.34
90 | Cc1nsc(N2CCc3sccc3C2)n1 | 7.03
91 | CCCS(=O)(=O)N1CCOC2(CCCN(c3ncc(F)cn3)C2)C1 (configuration not stated) | 8.22
92 | Cc1cc(NS(=O)(=O)c2ccc(Cl)s2)ccc1-n1cccc1C(=O)O | 3.2

Row | Structure (SMILES) | cytotoxicity at 10 µM [%]
93 | CC(CN1CCOCC1)NC(=O)N1CCN(S(C)(=O)=O)CC1 (configuration not stated) | 0.243
94 | COCCOCC(=O)N1CCCC(c2ncc[nH]2)C1 (configuration not stated) | -4.59
95 | O=C1C[C@H]2[C@@H](CCN2C(=O)c2ccoc2)N1CCN1CCOCC1 | -5.26
96 | FC(F)(F)c1nc(NC2CCCCC2)c2ccccc2n1 | 29.7
97 | Cc1cccc(CN2CCO[C@H]3[C@H](Oc4ccccn4)CC[C@@H]32)n1 | -4.65
98 | O=C(NCCCn1ccnc1)N1CCN(c2cccs2)CC1 | -2.53
99 | CCS(=O)(=O)N1CCc2ccc(NC(=O)Nc3ccccc3C)cc21 | 13.1
100 | Cc1occc1C(=O)N1C[C@@H]2CCCO[C@@H]2[C@H](NC(=O)CC2CC2)C1 | -102
101 | O=C(CCn1ccc(=O)[nH]c1=O)N1CCC(OCc2cccnc2)CC1 | -15.7
102 | Cc1ccc2[nH]c(=O)cc(C(=O)NCCCn3nccc3C3CC3)c2c1 | -4.35
103 | CCN(CC(=O)N(C)C)C(=O)c1ccc(-c2nc(C)cs2)cc1 | 6.98
104 | O=C(CCCOc1ccccc1F)Nc1cc[nH]n1 | -11
105 | Cc1cc(CC(=O)N2CCCC2c2nc(C(C)C)no2)on1 (configuration not stated) | -25.9
106 | CCN(CC1CCCN(CCc2cccc(OC)c2)C1)C(=O)CSC (configuration not stated) | 8.76
107 | CC(=O)c1cccc(S(=O)(=O)NCCNC(=O)c2snnc2C)c1 | -0.302
108 | Cc1nn(C)c2cn(C(C)C(=O)NCc3ccc(F)cc3)nc12 (configuration not stated) | 9.46
109 | Cc1cc(OCC(O)c2nc3c([nH]2)CC(C)(C)CNC3=O)ccc1Cl (configuration not stated) | -1.57
110 | CCCc1nnc(N(C)CC2CCN(CC(C)C)C2)o1 (configuration not stated) | -1.41
111 | Cc1cnc(N2CCCC(O)C2)nc1-c1ccnn1C (configuration not stated) | -0.271
112 | C[C@@H]1CN2C[C@H](O)CC2CN1Cc1ccncc1 (some centres not stated) | 0.207
